Measurements collected from several papers.
Target: D(3) dopamine receptor (DRD3, Homo sapiens, UniProt P35462)

Structure (SMILES) | effect on | action | method | concentration | inhibition
C[C@H](C(=O)N[C@H]1COc2ccccc2[C@@H]1S(C)(=O)=O)c1ccc(F)cc1 | cell-free assay | – | – | 10 µM | 6%
CN(CCN1CCC(OC(=O)Nc2ccccc2-c2ccccc2)CC1)C(=O)c1ccc(CN2CCC(C(N)=O)CC2)cc1 | ligand displacement | – | radioligand | 1 µM | -4%
COc1ccc(S(=O)(=O)N2CCCCC2)cc1C | ligand displacement | – | radioligand | 10 µM | < 30%
O=C(Nc1cccnn1)N1CCN([C@@H]2CCOc3cc(C(F)(F)F)ccc32)CC1 | cell-free assay | – | – | 20 µM | 9%
COc1ccc(C(=O)NCc2cc(C(C)C)no2)cc1OC1CCN(C)CC1 | ligand displacement | – | radioligand | 10 µM | 15%
N#CC1(c2ccccn2)CCN(Cc2cc(C(=O)O)c(=O)n3ccccc23)CC1 | cell-free assay | – | – | 10 µM | -7.39%
CC(C)N1CCC[C@H]1CNC(=O)c1cn(C2CCCC2)c(=O)c2c1c1ccccc1n2C | ligand displacement | – | radioligand | 10 µM | 26%
Cc1c(N2CCNCC2)nc2ccc(Br)cc2c1C(=O)NC[C@H](CCC(=O)O)c1ccccc1Cl | ligand displacement | – | – | 10 µM | 3.81%
CCc1ccc(OCC(=O)N2CCN(Cc3ccc4c(c3)OCO4)CC2)c(Br)c1 | enzyme activity | inhibitor | – | 10 µM | -4.8%
COCc1c(-c2cc3cc(C)cc(OC)c3s2)c2c(N)ncnn2c1CN1CCNC(=O)C1 | ligand displacement | – | radioligand | 10 µM | 29%
c1ccc(C(NCCNC(c2ccccc2)c2ccccc2)c2ccccc2)cc1 | cell-free assay | – | – | 10 µM | 77%
c1ccc(C2(N3CCCCC3)CCCCC2)cc1 | enzyme activity | inhibitor | – | 10 µM | -9.9%
CC(C)Cn1cnc2c(N)nc3ccccc3c21 | ligand displacement | – | radioligand | 10 µM | 18%
